Rad51 HR inh: Rad51 (human) homologous recombination inhibition | Q06609 | hRad51 DNA strand exchange, fluorescence dequenching | inhibition, % at 10 µM | 200,000 compounds, 0.085% hits | AID 1385;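 active = inhibition above 40% at the single screening dose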;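 note: 0% = DMSO control wells and 100% = blanks with heterologous ssDNA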
Target sequence (Q06609 whole entry, looked up): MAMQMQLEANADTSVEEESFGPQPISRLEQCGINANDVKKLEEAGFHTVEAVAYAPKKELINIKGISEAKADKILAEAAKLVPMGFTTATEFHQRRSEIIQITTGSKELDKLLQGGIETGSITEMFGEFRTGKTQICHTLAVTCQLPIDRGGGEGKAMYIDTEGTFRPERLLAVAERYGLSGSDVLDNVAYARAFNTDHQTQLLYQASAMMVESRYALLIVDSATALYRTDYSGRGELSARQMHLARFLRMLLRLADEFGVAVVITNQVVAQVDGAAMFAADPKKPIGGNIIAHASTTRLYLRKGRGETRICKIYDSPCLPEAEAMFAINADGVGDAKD
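System: human Rad51 nucleoprotein filaments preassembled on unlabelled ssDNA. Reagent: labelled 47-mer dsDNA for strand exchange. Schedule: 30-min compound preincubation and 15-min exchange, both room temperature. Measured by: FRET fluorescence dequenching, excitation 485 nm, emission 520 nm. Read-out: Fluorescence-based percent inhibition, control- and blank-normalised. Benchmarks: plate controls and plate blanks.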
Hsp70 act: transcriptional activators of Hsp70 | AID 1203 | activation, % at 10 µM | 200,000 compounds, 0.04% hits | HeLa Hsp70 promoter luciferase reporter, luminescence; scaled: vehicle 0, proteasome-inhibitor control 100%;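 active = activation above the mean across all tested compounds plus 3 SD, cutoff set per campaign, cut at about 5.5% in these data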;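 note: 100% = MG132 at 30 µM as the positive control and 0% = DMSO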
HSF1 inh: HSF1 inhibition; 300,000 compounds, 0.77% hits; NIH3T3-HGL HSE-luciferase, MG132-induced, luminescence 8 h; hits give low values; activity change, negative = inhibition, % at 7.5 µM (by protocol);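 active = more than half of replicate wells show activity change below -50%, luminescence cut by over half; inconclusive = some wells, but at most half, below -50%; inactive = no replicate well below -50%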;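 note: luciferase reports HSF-1 transcriptional activity via heat shock element; 0% = median of DMSO wells and -100% = zero luminescence signal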
HSV replic up: HSV replication enhancement; 220,000 compounds, 0.005% hits; HSV replication augmentation in cells, fold increase; maximum fold increase; in the data active = maximum fold increase above about 1.5; inconclusive = no clear call, values can overlap the other calls; tested in PC3 cells
Mdm2 ligase inh: blocks human Mdm2 ubiquitin ligase activity. Q00987. cell-based MDM2 ubiquitination luciferase reporter, 2 h; 0 = plate control, 100 = twice control, blank-subtracted. signal enhancement, % at 5 µM. 210,000 compounds, 0.11% hits. AID 1230;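 active = signal enhancement of 30% or more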;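 note: luminescence tracks abundance of the self-degrading MDM2-luciferase fusion protein; higher signal means inhibition of MDM2 E3 ligase activity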
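Material: stable MDM2–luciferase fusion reporter cells / Quantity: 2000 cells/well / Dosing: single 5 µM compound dose, 0.2% final DMSO / Buffer or medium: DMEM / Schedule: 4 h cell settling then 2 h compound exposure, 37 °C / Detection: luminescence with SteadyLite reagent, 15 min at room temperature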
HSF1 activator: increases HSF-1 driven luciferase reporter signal. NIH3T3-HGL HSF-1 luciferase reporter, MG132, 8 h; 100% = twice DMSO control signal. activation, % at 9 µM. 300,000 compounds, 1.7% hits;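 active = mean replicate activation of at least 50% with a set share of replicates each reaching 50%; inconclusive = only one of those two conditions met; inactive = mean below 50% and too few replicates reaching it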;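 note: 0% = median of the neutral control wells and 100% = twice that signal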
Numbers without * were called inactive; i = inactive; u = inconclusive; x = no result shown. Rows were chosen to be rich in hits. Some 2.6% of all compounds tested hit in one or more screens of this group.

SMILES	Rad51 HR inh	Hsp70 act	HSF1 inh	HSV replic up	Mdm2 ligase inh	HSF1 activator
S=C(N/N=C/c1ccc2ncccc2c1)Nc1cccnc1	18.1	-0.5	-64.6*	i	-58.7	-65.1
COc1ccc(C(C)NC(=O)Cc2ccc(Br)cc2)cc1 (stereo not drawn)	5.6	0.0	21.9	i	6.5	60.9*
O=C(Oc1ccc(C(=S)N2CCOCC2)cc1Br)c1cc(Cl)ccc1Cl	-0.8	0.2	19.0	i	2.8	78.4*
Cc1ccc(NC(=O)C2CC2c2ccccc2)c([N+](=O)[O-])c1 (stereo not drawn)	x	x	4.7	x	x	35.4
CC1=C(C(=O)Nc2ccccn2)C(c2ccc(Br)cc2)NC(=S)N1 (stereo not drawn)	7.5	0.1	31.0	i	13.1	39.3
CCC(=O)Nc1nnc(CCc2ccccc2)s1	-2.6	-0.3	2.3	i	x	-0.5
COc1ccc(NC(=O)c2cccc(S(=O)(=O)NCc3ccco3)c2)c(OC)c1	x	x	-4.5	x	x	-10.8
Cc1cccc(CS(=O)(=O)c2nnc([C@H](Cc3ccccc3)NC(=O)OC(C)(C)C)o2)c1	-12.4	-0.3	-67.5*	i	-3.8	-69.2
O=c1[nH]c(COc2ccc(Br)cc2Cl)nc2ccccc12	x	x	49.7	x	x	90.2*
C/C(=C\C(=O)c1ccccc1)NCc1ccc(F)cc1	-2.7	0.0	27.1	i	-3.0	65.4*
COc1cc(-c2nc3cnccn3c2Nc2ccccc2)ccc1O	-3.0	0.0	23.5	i	-5.9	56.1*
COc1ccc(-c2cn3ccccc3n2)cc1OC	-5.9	0.1	16.5	i	-14.2	12.0
O=C(O)c1ccc(NC(=S)NC(=O)c2ccc(-c3ccc(Br)cc3)o2)cc1	x	x	2.1	x	x	15.8
CC(C)(C)NC(=O)C(c1ccncc1)N(C(=O)c1csnn1)c1cccc2ccccc12 (stereo not drawn)	4.8	-0.3	11.1	i	-6.7	13.7
N#CCc1c(C#N)c(N)nc(Nc2ccccc2)c1C#N	-8.2	x	38.6	i	x	49.4
COc1cc(/C=C/C(=O)c2c(O)ccc3c(C)cc(=O)oc23)ccc1O	-7.6	-0.2	72.6	i	2.2	113.2*
CSc1ncc(S(=O)(=O)c2ccccc2)c(=O)[nH]1	0.6	-0.1	-3.7	i	-9.5	-5.2
O=C(Nc1cc2nn(-c3ccccc3)nc2cc1Cl)c1ccco1	7.2	0.3	18.5	i	-8.7	-4.6
O=C(C1CCN(S(=O)(=O)c2ccc(-n3cnnn3)cc2)CC1)N1CCCCC1	x	x	2.9	x	x	4.7
CCOC(=O)[C@@H]1[C@H]2COc3ccccc3[C@H]2N2C(=O)N(c3ccc(C(F)(F)F)cc3)C(=O)[C@]12C	x	x	-0.3	x	x	-4.3
O=C(CSc1ncn(-c2ccccc2)n1)c1cccs1	68.0*	0.7	29.2	i	-16.8	u
CC(=O)Nc1ccc(NC(=O)C(C)OC(=O)/C=C/c2ccc3c(c2)OCO3)cc1 (stereo not drawn)	x	x	-1.7	x	x	15.6
O=[N+]([O-])c1cccc(-c2noc(-c3cccs3)n2)c1	x	x	42.7	i	-16.1	57.1*
Cc1ccc(CNC(=O)CNC(=O)c2c(C)nn(C)c2Cl)cc1	-10.6	-0.3	-6.0	i	4.1	-5.8
CCOC(=O)C1=C(C)N(CCC(=O)O)C(=O)NC1c1ccccc1Cl (stereo not drawn)	3.6	x	-77.0*	i	x	-82.2
SMILES	Rad51 HR inh	Hsp70 act	HSF1 inh	HSV replic up	Mdm2 ligase inh	HSF1 activator
CCn1c(SCC(=O)N2CCOCC2)nc2oc3c(Cl)cc(Cl)cc3c(=O)c2c1=O	-9.2	0.1	66.4	x	-23.6	121.2*
CCc1nc(SCC(=O)c2cccs2)c2oc3ccccc3c2n1	0.6	-0.4	12.4	i	-1.7	65.9*
Cc1nn(C)c(Cl)c1C(=O)NCC(=O)NCc1ccccc1	42.0*	-0.3	-4.1	i	-7.2	-5.9
Cc1ccc2c(c1)c1c3n2CCN(C(=O)CCl)C3CCC1 (stereo not drawn)	x	x	13.7	x	x	26.4
Oc1ccc(/C=N/NC(=S)NCc2ccco2)cc1	0.5	-0.3	10.8	i	3.0	1.6
CCOCCCNC(=O)c1ccc(Cn2c(=S)[nH]c3c([nH]c4ccc(OC)cc43)c2=O)cc1	-2.8	-0.1	2.1	i	-16.1	-2.5
COc1ccc(C2=NN(S(C)(=O)=O)C(c3ccc4nccnc4c3)C2)cc1 (stereo not drawn)	-7.7	-0.1	39.5	i	-1.0	92.5*
CCn1cc(S(=O)(=O)Nc2ccc3c(c2)OCCO3)cn1	-2.7	0.2	-80.5*	i	-28.2	-82.9
O=C(c1ccccc1)N1N=C(c2ccccc2)CC1c1ccccc1[N+](=O)[O-] (stereo not drawn)	3.6	-0.3	14.5	i	-7.9	17.8
O=[N+]([O-])c1ccc(O)c(C=Nc2ccc3c(c2)OCCO3)c1	-12.5	-0.3	-64.4*	i	-23.3	-67.6
CCCc1nc(SCC(=O)N2CCCCCC2)c2c(=O)n(C)c(=O)n(C)c2n1	x	x	0.9	x	x	-9.7
COc1ccc(C(=O)C2CCCN(S(=O)(=O)c3ccccc3F)C2)c(C)c1 (stereo not drawn)	x	x	-77.3*	x	x	-83.6
CCOC(=O)c1sc2nc3c(cc2c1N)COC(C(C)C)C3 (stereo not drawn)	-37.4	0.2	-59.5*	i	-32.0	-69.5
CCCCC(=O)Nc1cccc(NC(=O)c2ccc(Br)cc2)c1	1.5	0.0	6.3	i	-9.1	-9.8
O=C(CSc1nc2ncccc2[nH]1)c1cccc([N+](=O)[O-])c1	-0.1	-0.2	27.8	i	-3.1	65.9*
CCCCc1ccc(/C=C2/C(=O)ON=C2c2ccccc2)s1	x	-0.1	28.4	i	-0.2	82.7*
O=C(CCN1Cc2ccccc2C1)c1ccc2c(c1)OCCO2	6.5	-0.2	27.2	i	-13.8	11.7
O=[N+]([O-])/C=C/c1c(OCc2ccccc2)ccc2ccccc12	5.2	0.5	49.1	i	-10.2	45.0
O=C(CN(C(=O)CCC(=O)Nc1nccs1)c1ccc2c(c1)OCO2)NCc1ccccc1	x	x	-3.3	x	x	6.8
O=C(N/N=C/c1cc([N+](=O)[O-])ccc1O)NC12CC3CC(CC(C3)C1)C2	-18.5	-0.3	-50.5*	i	-23.3	-55.7
COc1ccc(OC)c(C(C[N+](=O)[O-])c2c(C)cc3ccccn23)c1 (stereo not drawn)	x	x	88.3	x	x	112.1*
CC(OC(=O)Cn1nnc2ccccc21)C(=O)NC1CCCC1 (stereo not drawn)	x	x	0.2	x	x	-6.4
CCN(CC)c1ccc(/C=C2/C(=O)N(c3ccc([N+](=O)[O-])cc3)N=C2N2CCOCC2)cc1	x	-0.3	41.4	x	-13.3	91.8*
COc1cc2c(cc1OC)CN(C(=O)c1ccco1)CC2	-10.0	0.3	-3.7	i	35.2*	2.3
COc1cccc(CC(=O)n2nc(N)c3cc4ccc(OC)cc4nc32)c1	x	-0.2	9.3	x	-7.1	19.2
COc1cccc(NC(=O)CN(C)C(=O)c2cc(-c3cccc(Br)c3)nc3ccccc23)c1	x	x	4.4	x	x	19.1
CC(=O)c1cccc(NC(=O)C2CC(=O)N(Cc3ccccc3)C2)c1 (stereo not drawn)	-2.4	0.0	3.3	i	-12.1	-6.1
Cc1ccc2c(COC(=O)c3ccc(NC(=O)CC#N)cc3)cc(=O)oc2c1C	x	x	18.5	x	x	55.7*
